According to ChEMBL document CHEMBL4513216, “Probing the Open Global Health Chemical Diversity Library for Multistage-Active Starting Points for Next-Generation Antimalarials” (ACS Infect Dis, 2020):

Assay: Toxicity liver stage against HepG2, at 10uM
Assay type: cell-based
Design: test concentration 10 uM, cell line HepG2-A16-CD81EGFP
Settings: human, HepG2-A16-CD81EGFP cells; read-out: INHIBITION
Summary of the method: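 Uninfected HepG2-A16-CD81EGFP cells, 3 × 10^3 per well, 1536-well, plated on prespotted compound at 10 μM final, parasite-free screening media added to match infected plates; puromycin 10 μM positive, DMSO 0.5% negative; run in parallel with 48 h PbLuc assay at 37 °C, 5% CO2; viability by CellTiter-Glo luminescence, normalized to controls.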

SMILES	cytotoxicity at 10 µM
Cc1ccc(CNC2(Cc3cc(-c4ccccn4)on3)COC2)o1	8.91%
CC(=O)N1CCCC1c1nc(C)no1 (stereo unspecified)	-14.8%
COCC(=O)N1CCCC1c1nccnc1Nc1ncccn1 (stereo unspecified)	-2.69%
Cn1cnnc1C1CCCN(c2nc3ccccc3o2)C1 (stereo unspecified)	-17.4%
CC(C)c1ccc(S(=O)(=O)NC2CCN(CC(F)(F)F)C2)cc1 (stereo unspecified)	9.19%
CCN(Cc1ccoc1)C(=O)Nc1ccccc1CN(C)C(C)=O	4.55%
CC(NC(=O)CCCc1nc(C(C)(C)C)no1)c1nnc2n1CCC2 (stereo unspecified)	-0.527%
c1ccc(CCN2CCOC3(CCc4ccccc43)C2)nc1 (stereo unspecified)	-4%
COC(=O)c1ccc(/C=C/c2ncc(C(=O)O)s2)cc1	-7.11%
Cc1ccccc1C(C)(C)CNC(=O)CN(C)c1cnccn1	-2.21%
CCc1nsc(NC2CCCn3nc(COC)nc32)n1 (stereo unspecified)	14.1%
OCC1CCCN1c1cc(NCCNc2ccccn2)ncn1 (stereo unspecified)	-20.1%
Cn1ccnc1CNC(=O)N1CCCC(Cc2nccn2C)C1 (stereo unspecified)	2.63%
COCc1noc(CCNC(=O)c2cc(C)c(C)[nH]c2=O)n1	-4.71%
Cc1cccc(C(C(=O)N2CC(Oc3ccccc3F)C2)N(C)C)c1 (stereo unspecified)	-0.572%
CCc1nc(N2CCCC(CCOC)(C(=O)O)C2)ncc1C (stereo unspecified)	4.11%
C[C@@H]1CN(C(=O)CSc2nncn2C)C[C@@]1(O)C1CC1	-15.7%
Cc1ccc(CCNc2nccc(-c3cc(C(=O)O)ccn3)n2)o1	-2.86%
CC(C)(C)CNCC1(O)CCCN(Cc2ccccc2F)C1=O (stereo unspecified)	9.04%
CN1Cc2nnc(C3CCOCC3)n2C(Cc2c[nH]cn2)C1 (stereo unspecified)	-12.1%
COc1ncc(CN2CCC3(CCCN(CC4CCCCC4)C3)C2)cn1 (stereo unspecified)	-6.8%
CN(C)S(=O)(=O)N1CC[C@]2(O)CCN(c3ncccn3)C[C@@H]2C1	5.74%
CCn1ccnc1-c1nc2cc(S(=O)(=O)N3CCCC3)ccc2n1C	-22.3%

SMILES	cytotoxicity at 10 µM
CCn1cc(CN(C)C(=O)c2cccc(CCC(C)(C)O)c2)cn1	-0.0444%
O=C(CCc1c[nH]cn1)N1CC[C@@H](c2ccc3ccccc3c2)[C@H](O)C1	-4.04%
O=C(c1ccccn1)N1CCCC(c2nccn2Cc2ccncc2)C1 (stereo unspecified)	-14.1%
CC(C(=O)N1CCCC1)N1CCC(c2nccn2CC2CCC2)CC1 (stereo unspecified)	-1.96%
Cn1nccc1CNC(=O)CCn1nc(C(F)(F)F)c(Cl)c1C1CC1	-3.33%
Cc1ccc(NC2CCN(C(=O)CCc3cscn3)CC2)nn1	-9.2%
COc1cccc(CN2CCCC(Cn3nc(C)nc3C)C2)c1 (stereo unspecified)	-13.4%
CC(C(=O)NCc1ccc(N2CCCCC2)nc1)n1cncn1 (stereo unspecified)	-10.3%
O=C(CN1CCCC1c1noc(C2CC2)n1)N1CCc2ccccc21 (stereo unspecified)	-5.86%
Cc1nn(C)c(N2CCOCC2)c1CNC1CCc2ccccc21 (stereo unspecified)	-0.704%
Cc1ccc(C(CNC(=O)c2c(C)noc2C(C)C)N(C)C)cc1 (stereo unspecified)	-12.4%
CN(Cc1nc(-c2ccoc2)no1)C1CCCN(c2cccnn2)C1 (stereo unspecified)	-14.8%
CN(C)c1ccc(C(=O)N2CCN(CC(O)C(C)(C)C)CC2)nn1 (stereo unspecified)	-19.2%
Cc1cc(CN2CCOC(CNc3cccnn3)C2)no1 (stereo unspecified)	-18.4%
CN(Cc1ccc(N2CCOCC2)cc1)C(=O)Cn1cccnc1=O	-18.4%
COC(=O)CC(NC(=O)c1ccc(OC)cc1OC)c1cccs1 (stereo unspecified)	-0.554%
Cc1cnn(CCNCc2ccc(OCc3ccncc3)cc2)c1	-2.99%
Cc1cnn(CC2CCCCN2C(=O)Cc2c(C)nn(C)c2C)c1 (stereo unspecified)	-13%
Cn1ccnc1CN1CCOC(Cn2cccn2)C1 (stereo unspecified)	-6.07%
CC1CCCCN1CCNC(=O)c1ccn(-c2ccccc2)n1 (stereo unspecified)	-15.2%
Cc1cnc(C(=O)N2CCCC(n3nc(C)nc3C)C2)cn1 (stereo unspecified)	-12%
CC(NC(=O)NCC1(c2ccc(F)cc2)CCC1)c1nncn1C (stereo unspecified)	-3.59%
COCC1c2c(cnn2CC2CC2)CCN1Cc1nccs1 (stereo unspecified)	-1.21%
